Measured values reported in ChEMBL document CHEMBL1142894, “Preparation of 5-aryl-3-alkylthio-l,2,4-triazoles and corresponding sulfones with antiinflammatory-analgesic activity” (Bioorg Med Chem, 2007).
Calls of active or inactive are those of the source. No cut-off for these calls is given here.

Tests used:
[1] = system: Mus musculus; test: Antiinflammatory activity against carrageenan-induced paw edema in Swiss albino mouse assessed as swelling thickness at 100 mg/kg, po after 90 mins; format: functional
In short: (§1)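 Oral dosing in 0.5% CMC; vehicle to controls. Then carrageenan (0.5 mg/25 ll, freshly suspended in 154 mM saline) injected into the right hind paw subplantar tissue; saline into the left paw. Right-left footpad thickness difference measured by dial gauge calliper every 90 min over 6 h. Inhibition % is relative to vehicle control. n = 6; mean ± SEM.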

[2] = system: Mus musculus; test: Antiinflammatory activity against carrageenan-induced paw edema in Swiss albino mouse assessed as swelling thickness at 100 mg/kg, po after 180 mins; format: functional; in short: as §1
[3] = system: Mus musculus; test: Antiinflammatory activity against carrageenan-induced paw edema in Swiss albino mouse assessed as swelling thickness at 100 mg/kg, po after 270 mins; format: functional; in short: as §1
[4] = system: Mus musculus; test: Antiinflammatory activity against carrageenan-induced paw edema in Swiss albino mouse assessed as swelling thickness at 100 mg/kg, po after 360 mins; format: functional; in short: as §1
[5] = system: Mus musculus; test: Inhibition of carrageenan-induced paw edema in Swiss albino mouse at 100 mg/kg, po after 90 mins relative to control; format: functional; conditions: 1.5 h; in short: as §1
[6] = system: Mus musculus; test: Inhibition of carrageenan-induced paw edema in Swiss albino mouse at 100 mg/kg, po after 180 mins relative to control; format: functional; conditions: 3 h; in short: as §1
[7] = system: Mus musculus; test: Inhibition of carrageenan-induced paw edema in Swiss albino mouse at 100 mg/kg, po after 270 mins relative to control; format: functional; conditions: 4.5 h; in short: as §1
[8] = system: Mus musculus; test: Inhibition of carrageenan-induced paw edema in Swiss albino mouse at 100 mg/kg, po after 360 mins relative to control; format: functional; conditions: 6 h; in short: as §1
[9] = system: Mus musculus; test: Analgesic activity against p-benzoquinone-induced abdominal constriction in Swiss albino mouse assessed as number of writhings at 100 mg/kg, po; format: functional, Abdomen
In short: (§2)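 Test samples given orally in 0.5% CMC; vehicle to controls. 60 min later, 2.5% (v/v) p-benzoquinone in distilled water, 0.1 ml/10 g, given i.p. Mice housed singly; writhes counted for 15 min starting 5 min after injection. Activity is % change from vehicle controls. n = 6; mean ± SEM.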

[10] = system: Mus musculus; test: Inhibition of p-benzoquinone-induced writhing in Swiss albino mouse at 100 mg/kg, po relative to control; format: functional
In short: (§3)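 Mice, n = 6 per group, dosed orally with a suspension in 0.5% sodium CMC. 60 min later, 0.1 ml/10 g of 2.5% […] p-benzoquinone in distilled water given ip. Abdominal writhes counted per animal for 15 min, starting 5 min after injection. Expressed as % change in mean writhing count versus vehicle controls.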

[11] = system: Mus musculus; test: Acute toxicity in Swiss albino mouse assessed as lethal effect at 25 mg/kg/day, po after 72 hrs; format: organism-based; design: route oral; conditions: in vivo
In short: (§4)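 Oral single dose suspended in 0.5% carboxymethylcellulose, given after a 24 h fast; food and water returned 1 h after dosing. Vehicle-only controls. Mice observed at 1 h, then once daily for 72 h, for toxic signs and mortality.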

[12] = system: Mus musculus; test: Acute toxicity in Swiss albino mouse assessed as lethal effect at 50 mg/kg/day, po after 72 hrs; format: organism-based; design: route oral; conditions: in vivo; in short: as §4
[13] = system: Mus musculus; test: Acute toxicity in Swiss albino mouse assessed as lethal effect at 100 mg/kg/day, po after 72 hrs; format: organism-based; design: route oral; conditions: in vivo; in short: as §4
[14] = system: Mus musculus; test: Acute toxicity in Swiss albino mouse assessed as lethal effect at 200 mg/kg/day, po after 72 hrs; format: organism-based; design: route oral; conditions: in vivo; in short: as §4
[15] = system: Mus musculus; test: Gastric-ulcerogenic effect in Swiss albino mouse assessed as lesions at 100 mg/kg, po; format: functional, organism-based; design: dose 100 mg/kg
In short: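 Mice killed under deep ether anesthesia 3 h after the writhing test; the oral dose in 0.5% CMC was the one used in that test. Stomachs removed, opened along the great curvature and examined under a dissecting microscope for lesions or bleeding. Reported as ratio of ulceration; n = 6.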

[16] = system: Mus musculus; test: Analgesic activity against p-benzoquinone-induced abdominal constriction in Swiss albino mouse assessed as number of writhings at 200 mg/kg, po; format: functional, Abdomen; in short: as §2
[17] = system: Mus musculus; test: Inhibition of p-benzoquinone-induced writhing in Swiss albino mouse at 200 mg/kg, po relative to control; format: functional; in short: as §3

| SMILES | Activity [1] | Activity [2] | Activity [3] | Activity [4] | inhibition in vivo at 100 mg/kg [5] [%] | inhibition in vivo at 100 mg/kg [6] [%] | inhibition in vivo at 100 mg/kg [7] [%] | inhibition in vivo at 100 mg/kg [8] [%] | Activity [9] | inhibition in vivo at 100 mg/kg [10] [%] | Activity [11] | Activity [12] | Activity [13] | Activity [14] | Activity [15] | Activity [16] | inhibition in vivo at 200 mg/kg [17] [%] |
| --- | --- | --- | --- | --- | --- | --- | --- | --- | --- | --- | --- | --- | --- | --- | --- | --- | --- |
| CSc1nc(-c2ccccc2)n[nH]1 | 38.1 10^-2mm | 44.5 10^-2mm | 47.6 10^-2mm | 54.4 10^-2mm | 14.9 | 13.6 | 19 | 20.9 | 40.2 | 15 | Non-toxic | Non-toxic | Non-toxic | Non-toxic | – | – | – |
| CCS(=O)(=O)c1nc(-c2cccc(Br)c2)n[nH]1 | 68.8 10^-2mm | 74.9 10^-2mm | 85.6 10^-2mm | 91.7 10^-2mm | – | – | – | – | 45.2 | 4.4 | Non-toxic | Non-toxic | Non-toxic | Non-toxic | – | – | – |
| CS(=O)(=O)c1nc(-c2ccccc2)n[nH]1 | 44.2 10^-2mm | 45.2 10^-2mm | 47.5 10^-2mm | 56.7 10^-2mm | 1.3 | 12.2 | 19.2 | – | 37.4 | 20.9 | Non-toxic | Non-toxic | Non-toxic | Non-toxic | Active | – | – |
| CS(=O)(=O)c1nc(-c2cccc(Br)c2)n[nH]1 | 48.2 10^-2mm | 55.9 10^-2mm | 65.8 10^-2mm | 80.5 10^-2mm | – | – | – | – | 48.2 | – | Non-toxic | Non-toxic | Non-toxic | Non-toxic | Active | – | – |
| CC(=O)Oc1ccccc1C(=O)O [ASPIRIN] | – | – | – | – | – | – | – | – | 21.2 | 55.2 | – | – | – | – | – | 23.8 | 53.6 |
| CSc1nc(-c2cccc(Br)c2)n[nH]1 | 47.5 10^-2mm | 57.3 10^-2mm | 67.7 10^-2mm | 79.5 10^-2mm | – | – | – | – | 46.8 | 1.1 | Non-toxic | Non-toxic | Non-toxic | Non-toxic | Active | – | – |
| CS(=O)(=O)c1nc(-c2ccc(Br)cc2)n[nH]1 | 51.2 10^-2mm | 55.2 10^-2mm | 59.5 10^-2mm | 64 10^-2mm | – | – | – | – | 49.4 | – | Non-toxic | Non-toxic | Non-toxic | Non-toxic | – | – | – |
| CCSc1nc(-c2ccc(Br)cc2)n[nH]1 | 59.6 10^-2mm | 69.2 10^-2mm | 78.2 10^-2mm | 88.3 10^-2mm | – | – | – | – | 49.2 | – | Non-toxic | Non-toxic | Non-toxic | Non-toxic | – | – | – |
| CSc1n[nH]c(-c2ccc(Cl)cc2)n1 | – | – | – | – | – | – | – | – | – | – | Non-toxic | Non-toxic | Non-toxic | Non-toxic | – | – | – |
| CCSc1nc(-c2cccc(Br)c2)n[nH]1 | 48.5 10^-2mm | 52.3 10^-2mm | 55.3 10^-2mm | 58.3 10^-2mm | – | – | – | – | 51.5 | – | Non-toxic | Non-toxic | Non-toxic | Non-toxic | Active | – | – |
| CSc1nc(-c2ccc(Br)cc2)n[nH]1 | 46.9 10^-2mm | 54.1 10^-2mm | 63.3 10^-2mm | 70.9 10^-2mm | – | – | – | – | 58.9 | – | Non-toxic | Non-toxic | Non-toxic | Non-toxic | – | – | – |
| CSc1nc(-c2ccccc2Cl)n[nH]1 | 42.7 10^-2mm | 48.8 10^-2mm | 52.8 10^-2mm | 57 10^-2mm | 4.7 | 5.2 | 10.2 | 17.2 | 41.8 | 11.6 | Non-toxic | Non-toxic | Non-toxic | Non-toxic | Active | – | – |
| CCSc1nc(-c2ccccc2)n[nH]1 | 46 10^-2mm | 48.3 10^-2mm | 51.2 10^-2mm | 54.7 10^-2mm | – | – | – | – | 46.1 | 2.5 | Non-toxic | Non-toxic | Non-toxic | Non-toxic | Active | – | – |
